Measured values taken from article PMC12222516 (Scientific Reports, 2025).
pKi: −log10 of the molar value.

How the values were obtained:
[1] = MTT cytotoxicity assay; assay type: cell-based, human; settings: human, normal human dermal fibroblast (HDF) cells
Outline: (§1)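 Human dermal fibroblasts grown in DMEM with 10% FBS, penicillin 100 units/mL, streptomycin 100 µg/mL and amphotericin B 0.25 µg/mL. Seeded at 2 × 10³ cells/well and left to adhere overnight at 37 °C, 5% CO2. Exposed to varying doses for 24 h, with 0.5% DMSO as untreated control. MTT at 1 mg/mL for 4 h at 37 °C. Formazan dissolved in DMSO and read at 570 nm. Viability expressed as % of control.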

[2] = target: α-glucosidase from Saccharomyces cerevisiae (Saccharomyces cerevisiae, UniProt P53341); assay: Enzyme kinetic study; assay type: biochemical
Outline: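 Yeast (S. cerevisiae) α-glucosidase, EC 3.2.1.20, kept at 0.02 U/mL. Run with and without test compound at several concentrations, across a range of p-NPG substrate concentrations. Inhibition type assigned from the Lineweaver–Burk plot. Ki taken from a secondary plot of slope against inhibitor concentration.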

[3] = system: normal human dermal fibroblast (HDF) cells; assay: MTT cytotoxicity assay; assay type: cell-based; settings: HDF cells, MTT
Outline: as §1

Chain of α-glucosidase from Saccharomyces cerevisiae (P53341 whole entry): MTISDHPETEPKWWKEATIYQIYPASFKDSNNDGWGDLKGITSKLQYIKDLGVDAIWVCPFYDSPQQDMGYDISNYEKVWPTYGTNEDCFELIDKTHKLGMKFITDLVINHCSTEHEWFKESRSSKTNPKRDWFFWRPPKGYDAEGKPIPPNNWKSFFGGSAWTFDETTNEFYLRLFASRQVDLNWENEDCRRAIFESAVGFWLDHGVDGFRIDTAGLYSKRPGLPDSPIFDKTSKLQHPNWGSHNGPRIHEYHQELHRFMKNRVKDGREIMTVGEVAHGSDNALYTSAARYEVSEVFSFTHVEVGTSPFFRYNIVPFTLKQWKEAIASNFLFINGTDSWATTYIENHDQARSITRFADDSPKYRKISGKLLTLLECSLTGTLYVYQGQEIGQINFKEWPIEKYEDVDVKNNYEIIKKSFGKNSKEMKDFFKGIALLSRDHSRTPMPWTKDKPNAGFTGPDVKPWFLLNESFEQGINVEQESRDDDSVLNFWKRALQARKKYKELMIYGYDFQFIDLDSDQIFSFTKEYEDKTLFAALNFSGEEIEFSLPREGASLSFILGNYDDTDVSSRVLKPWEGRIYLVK

pKi [2] | mode of inhibition ([2]; Lineweaver–Burk plots) | Compound | CC50 at 24 h [1] [µM] | cytotoxic effect on normal cells at given IC50 value [3]
 |  | C[C@H]1CN(C(=O)Nc2ccc(C(F)(F)F)cc2)CCN1c1ccnc(Nc2ccc(Cl)cc2)n1 [Compound 7c, (S)-4-(2-((4-chlorophenyl)amino)pyrimidin-4-yl)-3-methyl-N-(4-(trifluoromethyl)phenyl)piperazine-1-carboxamide] | 42.3 | 
 |  | C[C@H]1CN(C(=O)Nc2ccc(C(F)(F)F)cc2)CCN1c1ccnc(Nc2cccc([N+](=O)[O-])c2)n1 [Compound 17c, (S)-3-methyl-4-(2-((3-nitrophenyl)amino)pyrimidin-4-yl)-N-(4-(trifluoromethyl)phenyl)piperazine-1-carboxamide] | 15.2 | 
6.13 | competitive inhibitor | C[C@H]1CN(C(=O)Nc2ccc(C(F)(F)F)cc2)CCN1c1ccnc(Nc2ccc(Cl)c(O)c2)n1 [Compound 21c, (S)-4-(2-((4-chloro-3-hydroxyphenyl)amino)pyrimidin-4-yl)-3-methyl-N-(4-(trifluoromethyl)phenyl)piperazine-1-carboxamide] | 23.1 | no cytotoxic effect
 |  | C[C@H]1CN(C(=O)Nc2ccc(C(F)(F)F)cc2)CCN1c1ccnc(Nc2ccc(Cl)c(OCc3ccccc3)c2)n1 [Compound 22c, (S)-4-(2-((3-(benzyloxy)-4-chlorophenyl)amino)pyrimidin-4-yl)-3-methyl-N-(4-(trifluoromethyl)phenyl)piperazine-1-carboxamide] | > 200 | 
